Screening results (PubChem BioAssay)
hIAP inh – blocks human intestinal alkaline phosphatase | P09923 | purified IAP, CDP-Star luminescence, 30 min | inhibition, % at 10 µM | 330,000 compounds, 0.12% hits | AID 2544;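 active means inhibition reaching a set limit with compound at 10 µM in the primary screen, cut at about 35% in these data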
Target sequence (P09923 whole entry, looked up): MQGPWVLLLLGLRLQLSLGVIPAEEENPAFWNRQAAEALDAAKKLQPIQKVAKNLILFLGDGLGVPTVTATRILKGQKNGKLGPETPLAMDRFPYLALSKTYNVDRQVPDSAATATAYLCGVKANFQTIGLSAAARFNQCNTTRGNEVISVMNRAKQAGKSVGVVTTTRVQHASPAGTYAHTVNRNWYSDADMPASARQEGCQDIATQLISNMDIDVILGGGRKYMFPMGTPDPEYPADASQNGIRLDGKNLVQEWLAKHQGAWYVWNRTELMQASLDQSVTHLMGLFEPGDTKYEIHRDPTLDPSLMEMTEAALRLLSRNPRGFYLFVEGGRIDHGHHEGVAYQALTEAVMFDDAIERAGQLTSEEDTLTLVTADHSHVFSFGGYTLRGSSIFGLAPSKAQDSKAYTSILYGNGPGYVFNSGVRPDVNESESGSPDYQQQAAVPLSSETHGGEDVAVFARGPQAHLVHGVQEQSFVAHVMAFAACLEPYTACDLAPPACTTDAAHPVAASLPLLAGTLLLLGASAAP
mIAP block – mouse IAP inhibition; inhibition, % at 10 µM; AID 2806; 330,000 compounds, 0.2% hits; purified mouse IAP, CDP-Star luminescence, 30 min;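 active means inhibition of at least 40% at 10 µM in the primary screen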
bIAP inhibitor – intestinal alkaline phosphatase (bovine) inhibition; 190,000 tested, under 10 active; purified bovine IAP, CDP-star luminescence, 30 min; inhibition, % at 20 µM;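 active means over 50% inhibition of intestinal alkaline phosphatase at 20 µM in the single-dose screen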
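test system = bovine IAP enzyme | medium = DEA buffer 100 mM, pH 9.8, with MgCl2 1.0 mM, ZnCl2 0.02 mM | detection = luminescence | dosing = single compound dose of 20 µM, 2% DMSO final | incubation = 30 min reaction at room temperature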
bIAP act – increases bovine intestinal alkaline phosphatase activity; purified bovine IAP, CDP-star luminescence, 30 min; stronger effect = higher value; fold of DMSO-control signal, blank-subtracted; activation factor at 20 µM; 200,000 compounds, 0.17% hits; AID 1016;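 active means activation factor of 2 or more at 20 µM, a signal rise over negative controls twice the positive control's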
hIAP act – human IAP activation. purified human IAP, CDP-Star luminescence, 30 min; stronger effect = higher value; 1 = vehicle-only enzyme, 0 = enzyme-free background. activation factor at 10 µM. 330,000 compounds, 0.16% hits;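 active means activation factor of the enzyme at least 2-fold when tested at 20 µM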
mIAP act – increases mouse intestinal alkaline phosphatase activity | 330,000 compounds, 0.24% hits | AID 2805 | activation factor at 10 µM | muIAP, CDP-Star luminescence, 30 min; stronger effect = higher value; 1 = vehicle-only enzyme signal, 0 = enzyme-free wells;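 active means activation factor of at least 2 at 20 µM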
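Assay system: mouse IAP enzyme; Reagent: CDP-Star chemiluminescent phosphatase substrate; Compound: DMSO-dissolved test compounds; Incubation: 30 min, room temperature; Technique: luminescence from enzymatic CDP-Star hydrolysis; Controls: DMSO-only wells and no-enzyme negative control.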
hIAP act conf – human IAP activation confirmation; shares compounds with hIAP act; purified IAP, CDP-Star luminescence, 30 min; stronger effect = lower value; activation (%Activity, negative = activation), % at 8.3 µM; 880 compounds, 10% hits; AID 434926;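 active means at least twofold enzyme activation in any of six single-dose repeats, which the averaged readout prints as negative percent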
mIAP inh conf – mouse IAP inhibition confirmation; shares compounds with mIAP block; purified mouse IAP, CDP-Star luminescence, 30 min; inhibition, % at 10 µM; 11,000 compounds, 4.7% hits; AID 434971;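 active means inhibition of at least 40% at 10 µM in either of the two replicates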
Of the large screens only hits and unclear results are named; the others gave an inactive call (follow-up assays come after a bar, where shown). Compounds with a hit are over-represented: about 0.72% of the library has one in this group of screens.

O=C(Nc1cccc(/C=C/c2ccccn2)c1)c1ccc(-n2cncn2)c([N+](=O)[O-])c1	none (no result: bIAP inhibitor, bIAP act)
CCn1ncc(CN2CCC(C(=O)Nc3cccc(-c4cccc(F)c4)c3)CC2)c1C	hIAP act 4.03, mIAP act 3.47 (no result: bIAP inhibitor, bIAP act) | hIAP act conf inactive | mIAP inh conf inactive
Cc1ccccc1NC(=S)NCCC(c1ccccc1)c1ccccc1	mIAP act 3.7 | mIAP inh conf inactive
CCC(C)[C@H](NC(=O)NCc1ccco1)C(=O)OC (stereo not given in full)	none (no result: bIAP inhibitor, bIAP act)
C#CCOCCOCCOCCNc1nc(N2CCN(C(=O)CCCCCCCCCCNC(=O)[C@H](CCCCN)n3cc(C[C@@H](C)CC)nn3)CC2)nc(N2CCN(C(=O)CCCCCCCCCCNC(=O)[C@H](CCCN=C(N)N)n3cc(C[C@@H](C)CC)nn3)CC2)n1	none (no result: bIAP inhibitor, bIAP act)
CCN1/C(=C/C=C/c2sc3ccccc3[n+]2CC)Sc2ccccc21	hIAP inh 37.4, mIAP block 48.3 (no result: bIAP inhibitor, bIAP act) | hIAP act conf inactive | mIAP inh conf 50.9
C#CCOCCOCCOCCNc1nc(N2CCN(C(=O)CCCCCCCCCCNC(=O)[C@H](CO)n3cc(CCCSC)nn3)CC2)nc(N2CCN(C(=O)CCCCCCCCCCNC(=O)[C@H](CCCN=C(N)N)n3cc(C[C@@H](C)CC)nn3)CC2)n1	mIAP act 2.61 (no result: bIAP inhibitor, bIAP act) | mIAP inh conf inactive
CS(=O)(=O)c1ccc2c(c1)sc1nc(=O)c(/C=C3/C=CC(=O)C(O)=C3)c(N)n12	hIAP inh 58.5, mIAP block 74.9 (no result: bIAP inhibitor, bIAP act) | hIAP act conf inactive | mIAP inh conf 85.3
O=C1c2nccnc2C(=O)N1c1ccc(C(F)(F)F)cc1	none
CCOC(=O)c1ccc(NC(=S)NC(=O)C2CCCC2)cc1	none (no result: bIAP inhibitor, bIAP act)
CCn1c2ccccc2c2cc(/C=N/n3cn[nH]c3=S)ccc21	none
COc1ccc(S(=O)(=O)Nc2ccc(O)c(Sc3ncn[nH]3)c2)cc1	mIAP block 62.9 | mIAP inh conf 71.8
CCC1=NN2C(=N)/C(=C\c3ccc(SCc4ccco4)o3)C(=O)N=C2S1	mIAP block 74 | mIAP inh conf 72
CC(C)CC(C(=O)Nc1oc(-c2ccco2)c(-c2ccco2)c1C#N)N1C(=O)c2ccccc2C1=O (stereo not given)	mIAP block 44.9 | mIAP inh conf 47.7
Cc1cccc(NC(=O)[C@H](Cc2ccccc2)NC(=O)OCc2ccccc2)c1	none
C=CCn1cc(CN2CCC(C(=O)Nc3cccc(-c4cccc(Cl)c4)c3)CC2)c(C)n1	hIAP act 7.93, mIAP act 6.48 (no result: bIAP inhibitor, bIAP act) | hIAP act conf inactive | mIAP inh conf inactive
COc1cc([C@H]2Oc3c(OC)cc(CCCO[C@@H]4O[C@H](CO)[C@@H](O)[C@H](O)[C@H]4O)cc3[C@@H]2CO)ccc1O	none (no result: bIAP inhibitor, bIAP act)
CCN(CC(=O)Nc1c(F)cccc1F)C(=O)c1nc2nc(C)cc(C)n2n1	none (no result: bIAP inhibitor, bIAP act)
CS(=O)(=O)N1CCN=C1SCc1ccc([N+](=O)[O-])cc1	none
Cc1cc(C)cc(NC(=O)C2CCN(S(=O)(=O)c3ccc4[nH]c(=O)ccc4c3)CC2)c1	none (no result: bIAP inhibitor, bIAP act)
O=C(C1=NN[C@@H]2C(=O)N(Cc3ccccc3)C(=O)[C@H]12)c1ccc([N+](=O)[O-])cc1	none (no result: bIAP inhibitor, bIAP act)
Cc1ccc(CNC(=S)NC2CCC(C(C)(C)C)CC2)cc1 (stereo not given)	hIAP act 2.07, mIAP act 4.55 (no result: bIAP inhibitor, bIAP act) | hIAP act conf inactive | mIAP inh conf inactive
COc1ccc(CNc2ncnc3c2[nH]c2ccccc23)cc1	mIAP act 3.06 (no result: bIAP inhibitor, bIAP act) | mIAP inh conf inactive
O=c1c(O[C@@H]2O[C@H](CO)[C@H](O)[C@H](O)[C@H]2O)c(-c2ccc(O)c(O)c2)oc2cc(O)cc(O)c12	none (no result: hIAP inh, mIAP block, hIAP act, mIAP act)
C=CCn1c(O)c(N=NC(=O)c2cccnc2)c2cc(Br)ccc21	none (no result: bIAP inhibitor, bIAP act)
Nc1c(/C=C2/C=CC(=O)C(O)=C2)c(=O)nc2sc(CC(=O)N3CCCCC3)nn12	hIAP inh 54.2, mIAP block 61.2 (no result: bIAP inhibitor, bIAP act) | hIAP act conf inactive | mIAP inh conf 83.1
Cc1cccc(NC(=O)NCC2CCN(c3ccc(S(=O)(=O)N4CCOCC4)cc3)CC2)c1	hIAP act 2.08, mIAP act 3.51 (no result: bIAP inhibitor, bIAP act) | hIAP act conf inactive | mIAP inh conf inactive
O=C(NC[C@@H]1CC[C@@H](Cc2ccc(-c3ccccc3)cc2)O1)Nc1ccc(Br)cc1	mIAP act 4.25 (no result: hIAP inh, bIAP inhibitor, bIAP act, hIAP act) | mIAP inh conf inactive
O=[N+]([O-])c1ccc(-c2cnc[nH]2)cc1	none (no result: bIAP inhibitor, bIAP act)
O=C(NCc1ccc2c(c1)CCO2)Nc1cccc(C(F)(F)F)c1	mIAP act 3.78 (no result: bIAP inhibitor, bIAP act) | mIAP inh conf inactive
O=C1NN(c2cccc(Br)c2)C(=O)/C1=C/c1ccc(-c2cc([N+](=O)[O-])ccc2O)o1	mIAP block 45.2 (no result: bIAP inhibitor, bIAP act) | mIAP inh conf 47.0
COc1cccc(OCc2cc(C(=O)NC(C)c3cnn(C)c3C)no2)c1 (stereo not given)	none (no result: bIAP inhibitor, bIAP act)
COc1cc2c(cc1OC)CN(C(=O)c1cc(C3CC3)nn1-c1ccccc1)CC2	none (no result: bIAP inhibitor, bIAP act)
CSc1ccc(CN2CCC(n3nccc3NC(=O)CCCc3ccccc3)CC2)cc1	mIAP act 2.71 (no result: bIAP inhibitor, bIAP act) | mIAP inh conf inactive
CS(=O)(=O)N1CCN(C2C3CC4CC(C3)CC2C4)CC1 (stereo not given)	none
CCOC(=O)C1=C(c2ccccc2)NC(=O)NC1c1ccsc1 (stereo not given)	none (no result: bIAP inhibitor, bIAP act)
Cc1nn(C)c(C(=O)NC(=S)Nc2ccccc2Br)c1Cl	none (no result: bIAP inhibitor, bIAP act)
CN(C)C1=NC(=O)/C(=C/c2ccc(-c3ccc(S(N)(=O)=O)cc3)o2)S1	mIAP block 49.9 (no result: bIAP inhibitor, bIAP act) | mIAP inh conf 49.7
O=C(NCC1CC1(Cl)Cl)Nc1ccc(Cl)c(Cl)c1 (stereo not given)	mIAP act 2.9 (no result: bIAP inhibitor, bIAP act) | mIAP inh conf inactive
COc1ccc(C(=O)OCC(=O)NC2CCCCCC2)cc1OC	mIAP block 58.2 (no result: bIAP inhibitor, bIAP act) | mIAP inh conf 70.7
COc1ccc2[nH]c3c(NCc4ccco4)ncnc3c2c1	none
CC(/C=N/NC(=O)c1n[nH]c2c1CCC2)=C\c1ccccc1	none
CCCCC(=O)N(Cc1nc2sc(C)c(C)c2c(=O)[nH]1)C1CCCC1	none
COc1cccc(NC(=O)Nc2cc(C)ccc2OC)c1	none
C#CCOCCOCCOCCNc1nc(N2CCN(C(=O)CCCCCCCCCCNC(=O)[C@H](CCCCN)n3cc(C)nn3)CC2)nc(N2CCN(C(=O)CCCCCCCCCCNC(=O)[C@H](CCCN=C(N)N)n3cc(C[C@@H](C)CC)nn3)CC2)n1	mIAP act 3.1 (no result: bIAP inhibitor, bIAP act) | mIAP inh conf inactive
Cc1ccc2[nH]c3c(NCc4ccccc4)ncnc3c2c1	mIAP act 3.04 (no result: bIAP inhibitor, bIAP act) | mIAP inh conf inactive
Cc1ccc(S(=O)(=O)/N=C2/NC(=O)/C(=C\c3cc(Br)cc(Br)c3O)S2)cc1	mIAP block 43 (no result: bIAP inhibitor, bIAP act) | mIAP inh conf 49
O=C(Nc1cccc(-c2cccc(Cl)c2)c1)C1CCN(Cc2ccccn2)CC1	none (no result: bIAP inhibitor, bIAP act)
COc1cc(NC(=O)CN(c2ccc(C)cc2)S(=O)(=O)c2c(C)noc2C)cc(OC)c1	none (no result: bIAP inhibitor, bIAP act)
